Results as given in ChEMBL document CHEMBL6115035 (J Med Chem, 2025).
Values belong to the molecule of their own block, whether it stands above or below them. Active and inactive are the calls of the source. No cut-off for these calls is given here.

How the values were obtained:
VCaP [1] = assay: Antiproliferative activity against human VCaP cells measured after 5 days by Cell Titer-Glo assay; type: functional, cell-based; conditions: 120 h
Summary of the method: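 Cells were seeded and incubated overnight at 37 °C, 5% CO2. Serial compound dilutions were then added. Viability was read by CellTiter-Glo luminescence after 5 days, and IC50 was obtained by curve fitting.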

[2] = biological target: Cyclin-dependent kinase 12 (Homo sapiens) (UniProt Q9NYV4); assay: Binding affinity to CDK12 in human VCaP cells incubated for 4 hrs by streptavidin-biotin pull down assay; type: cell-based
Summary of the method: (§1)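 VCaP cells were treated with a biotinylated probe for 4 h and lysed in RIPA buffer. Lysate was incubated with streptavidin beads overnight at 4 °C. Beads were washed three times with PBST (0.1% Tween) and eluted in 2X SDS loading buffer. Proteins were separated by SDS-PAGE.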

[3] = biological target: Cyclin-dependent kinase 13 (Homo sapiens) (UniProt Q14004); assay: Binding affinity to CDK13 in human VCaP cells incubated for 4 hrs by streptavidin-biotin pull down assay; type: cell-based; summary of the method: as §1
[4] = biological target: T1, Cyclin-dependent kinase 5/CDK5 activator 1 (Homo sapiens, UniProt Q00535); assay: Inhibition of CDK5/p25NCK (unknown origin) by ADP-Glo kinase assay; type: protein-complex assay
[5] = biological target: Cyclin-Y/Cyclin-dependent kinase 16 (Homo sapiens, UniProt Q00536); assay: Inhibition of CDK16/cyclin Y (unknown origin) by ADP-Glo kinase assay; type: protein-complex assay
CDK9/cyclin T1 = CDK9/cyclin T1 (Homo sapiens, UniProt P50750); assay: Inhibition of CDK9/Cyclin T1 (unknown origin) by ADP-Glo kinase assay; type: protein-complex assay
VCaP [6] = assay: Upregulation of c-PARP expression in human VCaP cells at 10 to 300 nM pretreated for 2 hrs followed by compound washout measured after 12 hrs by Western blot analysis; type: functional, cell-based; conditions: dose 10-300 nM
Summary of the method: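 VCaP cells were grown in DMEM GlutaMAX with 10% FBS and P/S. After treatment they were washed with cold PBS and lysed in RIPA with protease inhibitors. Equal protein was run on 4–12% Bis-Tris SDS-PAGE, transferred to nitrocellulose, and probed for cleaved PARP with α-tubulin as loading control. Detection used HRP secondary antibodies.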

[7] = biological target: T1, Cyclin-dependent kinase 5/CDK5 activator 1; assay: Inhibition of CDK5/p35NCK (unknown origin) by ADP-Glo kinase assay; type: protein-complex assay
CDK7/Cyclin H/MNAT1 = CDK7/Cyclin H/MNAT1 (Homo sapiens, UniProt P50613); assay: Inhibition of CDK7/cyclin H/MAT1 (unknown origin) by ADP-Glo kinase assay; type: protein-complex assay
CDK6/cyclin D1 = CDK6/cyclin D1 (Homo sapiens, UniProt Q00534); assay: Inhibition of CDK6/cyclin D1 (unknown origin) by ADP-Glo kinase assay; type: protein-complex assay
[8] = biological target: Cyclin-dependent kinase 4/cyclin D1 (Homo sapiens, UniProt P11802); assay: Inhibition of CDK4/Cyclin D1 (unknown origin) by ADP-Glo kinase assay; type: protein-complex assay
CDK8/Cyclin C = CDK8/Cyclin C (Homo sapiens, UniProt P49336); assay: Inhibition of CDK8/Cyclin C (unknown origin) by ADP-Glo kinase assay; type: protein-complex assay
CDK1/Cyclin E = CDK1/Cyclin E (Homo sapiens, UniProt P06493); assay: Inhibition of CDK1/Cyclin E1 (unknown origin) by ADP-Glo kinase assay; type: protein-complex assay
Summary of the method: (§2)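 Kinase inhibition was measured by ADP-Glo assay. IC50 values are means of three independent experiments.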

[9] = biological target: Cyclin-C/Cyclin-dependent kinase 19 (Homo sapiens, UniProt Q9BWU1); assay: Inhibition of CDK19/Cyclin C (unknown origin) by ADP-Glo kinase assay; type: protein-complex assay
VCaP [10] = assay: Downregulation of RAD51 expression in human VCaP cells at 10 to 300 nM pretreated for 2 hrs followed by compound washout measured after 12 hrs by Western blot analysis; type: functional, cell-based; conditions: dose 10-300 nM
CDK9/Cyclin K = CDK9/Cyclin K (Homo sapiens, UniProt P50750); assay: Inhibition of CDK9/Cyclin K (unknown origin) by ADP-Glo kinase assay; type: protein-complex assay
CDK1/Cyclin A = CDK1/Cyclin A (Homo sapiens, UniProt P06493); assay: Inhibition of CDK1/Cyclin A2 (unknown origin) by ADP-Glo kinase assay; type: protein-complex assay; summary of the method: as §2
VCaP [11] = assay: Antitumor activity against human VCaP cells xenografted in mouse assessed as reduction in tumor growth at 0.5 to 1.5 mg/kg, ip treated for 27 days; type: functional, organism-based; conditions: dose 0.5-1.5 mg/kg, time 27.0 day
Summary of the method: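 VCaP CRPC cells (5×10^6) were injected […] NSG or CB17SCID mice. Dosing began at tumours of ~200–400 mm3: 0.5 or 1.5 mg/kg i.p. for 27 days. Vehicle was 20% PEG400, 6% Cremophor EL, 74% PBS. Tumours were collected at the end for Western blot.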

VCaP [12] = assay: Antiproliferative activity against human VCaP cells assessed as irreversible cell growth inhibition pretreated for 6 hrs followed by compound washout and subsequent addition of compound-free medium measured after 5 days by Cell Titer-Glo assay; type: functional, cell-based
Summary of the method: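 VCaP cells (DMEM GlutaMAX, 10% FBS) were exposed to compound for 6 h. The compound was then removed and cells were grown in compound-free medium for 5 days before the viability read-out.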

T1 sequence (Q00535 whole entry): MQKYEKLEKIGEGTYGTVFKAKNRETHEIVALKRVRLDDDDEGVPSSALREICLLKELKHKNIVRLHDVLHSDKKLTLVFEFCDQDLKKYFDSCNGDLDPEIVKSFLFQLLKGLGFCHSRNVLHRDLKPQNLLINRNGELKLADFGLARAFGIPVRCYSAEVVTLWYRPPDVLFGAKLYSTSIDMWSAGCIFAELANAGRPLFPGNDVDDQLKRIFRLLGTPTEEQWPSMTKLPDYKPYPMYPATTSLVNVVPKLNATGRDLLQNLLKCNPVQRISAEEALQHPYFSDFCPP
T1 sequence (Q15078 whole entry, further chain): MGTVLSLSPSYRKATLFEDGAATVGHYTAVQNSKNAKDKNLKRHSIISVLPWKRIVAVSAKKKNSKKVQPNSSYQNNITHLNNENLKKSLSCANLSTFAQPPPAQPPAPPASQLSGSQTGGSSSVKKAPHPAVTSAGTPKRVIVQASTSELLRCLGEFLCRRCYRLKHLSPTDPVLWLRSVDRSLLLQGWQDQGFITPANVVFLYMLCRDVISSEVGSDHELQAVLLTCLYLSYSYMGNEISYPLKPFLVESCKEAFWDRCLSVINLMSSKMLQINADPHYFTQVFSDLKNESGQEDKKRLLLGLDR
CDK6/cyclin D1, sequence (P24385 whole entry): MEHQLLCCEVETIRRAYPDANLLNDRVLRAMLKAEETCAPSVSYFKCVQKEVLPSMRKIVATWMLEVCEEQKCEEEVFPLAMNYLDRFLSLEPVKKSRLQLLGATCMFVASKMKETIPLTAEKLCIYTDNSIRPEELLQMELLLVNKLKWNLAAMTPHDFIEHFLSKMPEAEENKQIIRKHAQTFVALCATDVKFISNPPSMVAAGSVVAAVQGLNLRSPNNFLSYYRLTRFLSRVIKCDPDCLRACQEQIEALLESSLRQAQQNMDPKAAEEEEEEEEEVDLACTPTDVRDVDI
CDK6/cyclin D1, sequence (Q00534 whole entry): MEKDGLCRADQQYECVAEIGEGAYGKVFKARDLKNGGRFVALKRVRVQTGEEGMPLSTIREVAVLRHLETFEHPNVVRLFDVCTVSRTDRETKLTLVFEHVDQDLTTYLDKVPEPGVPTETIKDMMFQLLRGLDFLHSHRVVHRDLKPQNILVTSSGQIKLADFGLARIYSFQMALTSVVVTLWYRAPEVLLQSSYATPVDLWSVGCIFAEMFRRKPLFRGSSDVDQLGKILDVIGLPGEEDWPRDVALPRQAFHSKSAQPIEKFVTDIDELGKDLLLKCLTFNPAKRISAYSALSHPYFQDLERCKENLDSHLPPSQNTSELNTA
Cyclin-Y/Cyclin-dependent kinase 16, sequence (Q00536 whole entry): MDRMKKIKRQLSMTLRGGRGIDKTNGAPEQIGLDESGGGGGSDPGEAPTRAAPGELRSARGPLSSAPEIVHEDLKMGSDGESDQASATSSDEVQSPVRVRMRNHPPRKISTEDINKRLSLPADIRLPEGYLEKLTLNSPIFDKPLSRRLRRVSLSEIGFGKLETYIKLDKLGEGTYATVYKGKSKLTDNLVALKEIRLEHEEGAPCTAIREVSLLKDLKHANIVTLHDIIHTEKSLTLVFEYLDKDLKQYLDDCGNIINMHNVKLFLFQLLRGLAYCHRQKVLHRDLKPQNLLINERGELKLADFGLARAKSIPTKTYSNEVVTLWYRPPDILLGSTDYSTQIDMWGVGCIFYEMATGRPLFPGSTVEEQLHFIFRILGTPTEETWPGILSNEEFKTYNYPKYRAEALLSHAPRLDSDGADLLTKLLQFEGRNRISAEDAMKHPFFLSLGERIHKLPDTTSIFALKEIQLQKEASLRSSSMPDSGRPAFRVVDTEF
Cyclin-Y/Cyclin-dependent kinase 16, sequence (Q8ND76 whole entry, further chain): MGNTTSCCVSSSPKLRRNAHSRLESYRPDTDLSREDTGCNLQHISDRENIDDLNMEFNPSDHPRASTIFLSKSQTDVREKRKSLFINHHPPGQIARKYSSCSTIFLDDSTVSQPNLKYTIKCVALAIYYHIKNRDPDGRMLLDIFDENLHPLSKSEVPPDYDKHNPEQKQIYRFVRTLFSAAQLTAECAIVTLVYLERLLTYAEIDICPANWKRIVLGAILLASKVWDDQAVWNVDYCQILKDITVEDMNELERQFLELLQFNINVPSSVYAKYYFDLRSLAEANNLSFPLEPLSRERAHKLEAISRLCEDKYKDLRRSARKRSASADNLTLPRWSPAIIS
Cyclin-dependent kinase 12 (Homo sapiens), sequence (Q9NYV4 whole entry, looked up): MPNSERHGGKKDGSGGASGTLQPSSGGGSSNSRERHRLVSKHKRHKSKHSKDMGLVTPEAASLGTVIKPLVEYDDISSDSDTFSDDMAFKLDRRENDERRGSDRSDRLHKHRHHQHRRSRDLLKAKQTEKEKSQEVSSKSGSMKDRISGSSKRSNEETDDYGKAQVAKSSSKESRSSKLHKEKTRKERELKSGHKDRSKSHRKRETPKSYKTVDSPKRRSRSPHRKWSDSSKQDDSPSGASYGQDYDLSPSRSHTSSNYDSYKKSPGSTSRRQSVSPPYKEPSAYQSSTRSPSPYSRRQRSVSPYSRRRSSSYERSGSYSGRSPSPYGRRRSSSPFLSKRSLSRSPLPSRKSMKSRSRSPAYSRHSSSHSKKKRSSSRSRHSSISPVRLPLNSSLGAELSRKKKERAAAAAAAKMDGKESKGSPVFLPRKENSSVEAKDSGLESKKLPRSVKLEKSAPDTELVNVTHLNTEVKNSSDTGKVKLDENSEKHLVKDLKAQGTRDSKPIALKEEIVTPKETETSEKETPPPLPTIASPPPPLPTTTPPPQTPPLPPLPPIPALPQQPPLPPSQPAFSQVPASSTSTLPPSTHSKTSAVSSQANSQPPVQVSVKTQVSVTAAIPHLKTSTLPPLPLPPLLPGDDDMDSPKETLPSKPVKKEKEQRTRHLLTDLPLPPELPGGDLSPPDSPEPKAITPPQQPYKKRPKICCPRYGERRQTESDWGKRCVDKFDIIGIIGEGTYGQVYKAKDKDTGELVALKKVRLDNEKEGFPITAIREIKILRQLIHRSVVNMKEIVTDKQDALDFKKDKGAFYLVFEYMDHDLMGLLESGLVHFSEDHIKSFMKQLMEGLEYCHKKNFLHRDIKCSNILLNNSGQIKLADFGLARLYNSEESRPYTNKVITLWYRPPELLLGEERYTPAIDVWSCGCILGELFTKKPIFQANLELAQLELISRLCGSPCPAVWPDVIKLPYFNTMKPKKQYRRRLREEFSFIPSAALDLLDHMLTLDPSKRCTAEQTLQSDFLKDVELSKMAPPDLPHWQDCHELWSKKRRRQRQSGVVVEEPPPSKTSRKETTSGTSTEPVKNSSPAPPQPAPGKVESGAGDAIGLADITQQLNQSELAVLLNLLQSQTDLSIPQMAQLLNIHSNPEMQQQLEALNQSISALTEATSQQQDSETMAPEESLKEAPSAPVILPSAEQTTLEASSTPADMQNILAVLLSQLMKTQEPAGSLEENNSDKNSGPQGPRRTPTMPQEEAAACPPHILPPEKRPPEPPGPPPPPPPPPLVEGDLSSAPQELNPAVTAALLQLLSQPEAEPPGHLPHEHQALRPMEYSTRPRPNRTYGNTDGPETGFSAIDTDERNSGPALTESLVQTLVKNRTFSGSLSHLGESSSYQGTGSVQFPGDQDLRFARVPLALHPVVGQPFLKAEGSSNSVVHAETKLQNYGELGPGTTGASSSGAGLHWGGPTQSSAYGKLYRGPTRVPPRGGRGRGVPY
CDK1/Cyclin E, sequence (P06493 whole entry): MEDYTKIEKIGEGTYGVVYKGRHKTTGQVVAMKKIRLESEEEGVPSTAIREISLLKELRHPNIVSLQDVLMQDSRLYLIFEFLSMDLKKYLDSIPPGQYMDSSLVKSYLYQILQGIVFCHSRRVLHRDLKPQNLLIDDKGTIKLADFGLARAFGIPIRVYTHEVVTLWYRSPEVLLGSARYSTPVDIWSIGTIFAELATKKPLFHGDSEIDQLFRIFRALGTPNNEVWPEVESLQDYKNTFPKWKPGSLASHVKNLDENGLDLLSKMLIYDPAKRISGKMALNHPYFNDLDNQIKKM
CDK1/Cyclin E, sequence (P24864 whole entry, further chain): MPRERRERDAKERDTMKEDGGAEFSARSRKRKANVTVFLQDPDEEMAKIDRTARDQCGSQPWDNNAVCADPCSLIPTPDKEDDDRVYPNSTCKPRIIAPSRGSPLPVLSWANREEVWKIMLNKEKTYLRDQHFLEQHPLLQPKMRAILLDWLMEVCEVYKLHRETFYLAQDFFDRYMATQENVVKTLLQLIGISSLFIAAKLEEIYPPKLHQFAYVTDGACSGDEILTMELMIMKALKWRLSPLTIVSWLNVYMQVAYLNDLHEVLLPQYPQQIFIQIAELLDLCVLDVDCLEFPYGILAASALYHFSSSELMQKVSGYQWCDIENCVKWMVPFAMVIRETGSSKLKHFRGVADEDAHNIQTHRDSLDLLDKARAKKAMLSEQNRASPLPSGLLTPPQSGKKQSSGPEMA
Cyclin-dependent kinase 4/cyclin D1, sequence (P11802 whole entry): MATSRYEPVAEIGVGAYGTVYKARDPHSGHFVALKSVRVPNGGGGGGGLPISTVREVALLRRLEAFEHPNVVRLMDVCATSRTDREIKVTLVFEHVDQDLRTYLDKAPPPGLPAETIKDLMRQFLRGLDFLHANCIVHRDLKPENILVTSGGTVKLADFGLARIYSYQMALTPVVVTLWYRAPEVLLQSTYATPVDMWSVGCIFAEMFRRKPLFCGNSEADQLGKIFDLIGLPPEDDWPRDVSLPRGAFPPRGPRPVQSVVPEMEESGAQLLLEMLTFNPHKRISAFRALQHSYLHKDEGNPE
Cyclin-dependent kinase 4/cyclin D1, sequence (P24385 whole entry, further chain): as the sequence (P24385 whole entry) above

SMILES: Cn1cc(-c2ccc(N(C(=O)NCc3ccccc3)[C@H]3CC[C@H](Nc4ccc(C#N)cn4)CC3)cc2)ccc1=O
- IC50 [4]: 4.86 µM
- IC50 [5]: > 10 µM
- IC50 (CDK9/cyclin T1): 0.515 µM
- Activity (VCaP [6]): inactive
- IC50 [7]: 5.07 µM
- IC50 (CDK7/Cyclin H/MNAT1): 0.679 µM
- IC50 (CDK6/cyclin D1): 8.79 µM
- IC50 [8]: 5.28 µM
- IC50 (CDK8/Cyclin C): > 10 µM
- IC50 (CDK1/Cyclin E): > 10 µM
- IC50 [9]: > 10 µM
- Activity (VCaP [10]): inactive
- IC50 (CDK9/Cyclin K): 0.716 µM
- IC50 (CDK1/Cyclin A): > 10 µM

SMILES: Cn1ncc(Cl)c1-c1cc(C(=O)N[C@H](CN)Cc2ccc(F)c(F)c2)oc1Cl
- Activity (VCaP [11]): Active

SMILES: Cn1cc(-n2cnc3c(NCc4nc5cc(Cl)c(Cl)cc5[nH]4)nc(N4CCOCC4)nc32)cn1
- inhibition (VCaP [12]): inactive

The next lines start with the values.

- IC50 (VCaP [1]): 0.0763 µM
SMILES: C=CC(=O)Nc1cc(N(C(=O)NCc2ccccc2)[C@H]2CC[C@H](Nc3ccc(C#N)cn3)CC2)ccc1N1C[C@H]2C[C@@H]1CN2C

- Activity [2]: Active
- Activity [3]: Active
SMILES: C=CC(=O)Nc1cc(N(C(=O)NCc2ccccc2)[C@H]2CC[C@H](Nc3ccc(C#N)cn3)CC2)ccc1N1CCC(N(C)C(=O)CCOCCOCCOCCOCCNC(=O)CCCC[C@@H]2SC[C@@H]3NC(=O)N[C@@H]32)CC1

- IC50 (VCaP [1]): 0.0043 µM
SMILES: C=CC(=O)Nc1cc(N(C(=O)NCc2ccccc2)[C@H]2CC[C@H](Nc3ccc(C#N)cn3)CC2)ccc1N1CCN(C)[C@@H](C)C1
